Experimental data from ChEMBL document CHEMBL1137008, “Cancer preventive agents 9. Betulinic acid derivatives as potent cancer chemopreventive agents” (Bioorg Med Chem Lett, 2009).

Key:
Raji [1] = experiment: Inhibition of TPA-induced EBV-early antigen activation in human Raji cells assessed as EA induction at 1000 molar ratio after 48 hrs relative to TPA; format: cell-based; design: scale not given: the % may be the effect or the level left; settings: human gammaherpesvirus 4
Outline: (§1)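 Raji cells (virus non-producer, spontaneous EA activation <0.1%) incubated 48 h at 37 °C with 4 mM n-butyric acid plus 32 pM TPA and compound in DMSO; smears stained by indirect immunofluorescence with NPC patient EBV-EA-positive serum, ≥500 cells counted; EA-positive cells expressed relative to butyrate+TPA control (100%); triplicates; IC50 as mol ratio to 32 pmol TPA.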

Raji [2] = experiment: Inhibition of TPA-induced EBV-early antigen activation in human Raji cells assessed as EA induction at 500 molar ratio after 48 hrs relative to TPA; format: cell-based; design: scale not given: the % may be the effect or the level left; settings: human gammaherpesvirus 4; outline: as §1
[3] = Cytotoxicity against human Raji cells assessed as cell viability at 100 molar ratio after 48 hrs by trypan blue staining method; format: cell-based; settings: read-out: Activity
Outline: (§2)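 Raji cells (EBV genome-carrying, Burkitt's lymphoma) grown in RPMI-1640 with 10% FBS; incubated 48 h at 37 °C with 4 mM n-butyric acid, 32 pM TPA and test compound in DMSO at stated compound/TPA molar ratio; viability determined by Trypan blue staining.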

[4] = Cytotoxicity against human Raji cells assessed as cell viability at 1000 molar ratio after 48 hrs by trypan blue staining method; format: cell-based; settings: read-out: Activity; outline: as §2
[5] = Cytotoxicity against human Raji cells assessed as cell viability at 10 molar ratio after 48 hrs by trypan blue staining method; format: cell-based; settings: read-out: Activity; outline: as §2
Raji [6] = experiment: Inhibition of TPA-induced EBV-early antigen activation in human Raji cells assessed as EA induction at 100 molar ratio after 48 hrs relative to TPA; format: cell-based; design: scale not given: the % may be the effect or the level left; settings: human gammaherpesvirus 4; outline: as §1
Raji [7] = experiment: Inhibition of TPA-induced EBV-early antigen activation in human Raji cells assessed as EA induction at 10 molar ratio after 48 hrs relative to TPA; format: cell-based; design: scale not given: the % may be the effect or the level left; settings: human gammaherpesvirus 4; outline: as §1
[8] = Inhibition of TPA-induced EBV-early antigen activation in human Raji cells assessed as EA induction after 48 hrs relative to TPA; format: cell-based, human gammaherpesvirus 4; outline: as §1
[9] = Cytotoxicity against human Raji cells assessed as cell viability at 500 molar ratio after 48 hrs by trypan blue staining method; format: cell-based; settings: read-out: Activity; outline: as §2

Question: Which Activity (Raji [1]) does the source give for `C=C(C)[C@@H]1CC[C@]2(C(=O)O)CC[C@]3(C)[C@H](CC[C@@H]4[C@@]5(C)[C@@H](C(=O)O)[C@H](O)C(C)(C)[C@@H]5CC[C@]43C)[C@@H]12` [CEANOTHIC ACID] here?
Answer: 8.5%

Question: What about the Activity (Raji [2]) of the same compound?
Answer: 35.7%

Question: And the viability at 48 h, 100 molar ratio [3]?
Answer: > 80%

Question: What about the viability at 48 h, 1000 molar ratio [4] of the same compound?
Answer: 60%

Question: And the viability at 48 h, 10 molar ratio [5]?
Answer: > 80%

Question: And the Activity (Raji [6])?
Answer: 72.1%

Question: What about the Activity (Raji [7]) of the same compound?
Answer: 100%

Question: And the IC50 [8]?
Answer: 400 molar ratio

Question: And the viability at 48 h, 500 molar ratio [9]?
Answer: > 80%

Question: Which Activity (Raji [1]) does the source give for `C=C(C)[C@@H]1CC[C@]2(C(=O)O)CC[C@]3(C)[C@H](CC[C@@H]4[C@@]5(C)CC(=O)C(C)(C)[C@@H]5CC[C@]43C)[C@@H]12` here?
Answer: 10.1%

Question: And the Activity (Raji [2])?
Answer: 36.4%

Question: And the viability at 48 h, 100 molar ratio [3]?
Answer: > 80%

Question: And the viability at 48 h, 1000 molar ratio [4]?
Answer: 60%

Question: And the viability at 48 h, 10 molar ratio [5]?
Answer: > 80%

Question: What about the Activity (Raji [6]) of the same compound?
Answer: 74.3%

Question: And the Activity (Raji [7])?
Answer: 100%

Question: What about the IC50 [8] of the same compound?
Answer: 442 molar ratio

Question: And the viability at 48 h, 500 molar ratio [9]?
Answer: > 80%
